Each structure is given as a SMILES string. The source made the active and inactive calls. The calls are words filed in the database; no cut-off is given here.

For two molecules, Activity and IC50 results are on record in ChEMBL document CHEMBL1914406, “Inhibitory effect of novel 5-O-acyl juglones on mammalian DNA polymerase activity, cancer cell growth and inflammatory response” (Bioorg Med Chem, 2011).

The subject of assay [1] is HCT-116. Kind of assay: Cytotoxicity against human HCT116 cells by WST-1 assay relative to etoposide. Type of assay: functional, cell-based.
Assay [2] concerns HCT-116. Nature of the assay: Cytotoxicity against human HCT116 cells by WST-1 assay. It counts as functional, cell-based. Summed up: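 HCT116 colon carcinoma cells (ATCC) grown in McCoy's 5A with 10% FBS, penicillin and streptomycin, 37 °C, 5% CO2. Plated at 1 × 10⁴ cells/well together with compound, which was diluted from a 10 mM DMSO stock into medium (final 0.5% DMSO). Incubated 24 h. Viability read by WST-1, expressed relative to untreated cells.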
For orientation: Formazan colour is commonly taken as a measure of viable cells.

A short description of assay [3]: Inhibition of human DNA polymerase delta using poly(dA)/oligo(dT)18 (A/T = 2/1) and dTTP as the DNA template-primer and nucleotide substrate after 60 mins. Summed up: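 Compound in DMSO, sonicated 30 s. Premixed 0 °C, 10 min with enzyme (0.05 units) in 50 mM Tris-HCl pH 7.5, 1 mM DTT, 50% glycerol, 0.1 mM EDTA, then added to standard reaction mixture. Template-primers: poly(dA)/oligo(dT)18 (2/1) for pols, oligo(dT)18 for TdT, poly(rA)/oligo(dT)18 for HIV-1 RT, with [3H]dTTP. 60 min at 37 °C (Taq 74 °C). Activity relative to no-inhibitor control; mean ± SE of three experiments.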

In another assay the test system is RAW264.7. Kind of assay: Antiinflammatory activity in mouse RAW264.7 cells assessed as inhibition of LPS-induced TNFalpha secretion at 5 uM treated 30 mins before LPS challenge measured after 24 hrs by ELISA. It counts as functional, cell-based. Summed up:
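RAW264.7 cells in MEM with 4.5 g/L glucose, 10% FCS, 5 mM L-glutamine, at 37 °C in 5% CO2. Seeded at 5 × 10⁴ cells/well and grown 24 h. Compound (final 1 and 5 µM) given 30 min before 100 ng/mL LPS. After 24 h, TNF-α in the medium measured by ELISA, relative to the no-compound value (100%). Mean ± SE, n = 4.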
For orientation: ELISA stands for enzyme-linked immunosorbent assay.

Take `CCCCCCCC/C=C\CCCCCCCC(=O)Oc1cccc2c1C(=O)C=CC2=O`: the outcome with HCT-116 [1] and in the assay with HCT-116 [2] was Active. Moreover, 740 nM corresponded to half-maximal inhibition in assay [3] (IC50).

Regarding `CCCCCCCCCCCC(=O)Oc1cccc2c1C(=O)C=CC2=O`, in the assay with RAW264.7, the result was Active.
